High-throughput results (PubChem)
EBI2 block: EBI2 (human) antagonism; EBI2 beta-arrestin recruitment, luminescence, 7a,25-OHC stimulated; inhibition, % at 5 µM; 360,000 compounds, 0.81% hits; AID 651636; in the data active = inhibition above about 38%;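 note: enzyme fragment complementation signal reports receptor beta-arrestin coupling in cells; 0% = agonist plus DMSO wells and 100% = wells without agonist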
MC4R antagonist: blocks human MC4R cAMP signaling; MC4R-expressing cells, MTII-stimulated cAMP, LANCE TR-FRET; inhibition, % at 6.5 µM; AID 540295; P32245; 360,000 compounds, 0.48% hits;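 active = inhibition above its plate's cutoff, the mean of tested wells on that plate plus 3 SD, cut at about 29% in these data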;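 note: 0% = Melanotan II alone and 100% = Melanotan II plus saturating MCL0020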
Target sequence (P32245 whole entry, looked up): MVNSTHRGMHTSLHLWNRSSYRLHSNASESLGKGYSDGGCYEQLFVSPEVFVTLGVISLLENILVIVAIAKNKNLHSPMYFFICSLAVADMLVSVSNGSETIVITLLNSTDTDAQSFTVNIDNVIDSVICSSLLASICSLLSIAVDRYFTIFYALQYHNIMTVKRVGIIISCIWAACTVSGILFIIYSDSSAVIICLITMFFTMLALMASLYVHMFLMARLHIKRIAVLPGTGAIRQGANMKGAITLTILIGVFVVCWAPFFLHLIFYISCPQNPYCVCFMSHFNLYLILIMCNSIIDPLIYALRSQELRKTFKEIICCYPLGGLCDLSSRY
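Test system: U2OS cells stably expressing human melanocortin 4 receptor (MC4R); also added: Melanotan II challenge; compound: 6.5 µM single dose; timing: 30-min compound preincubation, 1-h Melanotan II challenge, 1-h detection, room temperature; signal: Eu-cAMP/anti-cAMP TR-FRET, emission 671 nm; repeats: one well per compound, no replicates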
MC4R ag barr: activates human MC4R beta-arrestin recruitment. U2OS MC4R beta-arrestin complementation, luminescence; percent of melanotan II response, DMSO zero. activation, % at 8.9 µM. 360,000 compounds, 0.98% hits. P32245;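 active = activation above a per-plate cutoff, the mean activation of sample wells on that plate plus 3 SD, cut at about 8% in these data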
m5-HT2A agonist: mouse HTR2A agonism via beta-arrestin recruitment | P35363 | CHO-K1 mHTR2A beta-arrestin complementation, luminescence; percent of 30 µM serotonin response | activation, % at 7.6 µM | 360,000 compounds, 0.66% hits;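 active = activation above a run cutoff, the mean activation of all tested compounds plus 3 SD, cut at about 14% in these data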;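 note: 0% = plate median of compound wells and 100% = 30 µM serotonin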
EBI2 antag conf: confirmation of human EBI2 receptor antagonists; shares compounds with EBI2 block; EBI2 beta-arrestin luminescence, 7a,25-OHC antagonism; inhibition, % at 5 µM; 2,400 compounds, 29% hits; AID 651997;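 active = inhibition of at least 50%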
EBI2 agonist: activates EBI2, counter-screen for EBI2 antagonists; shares compounds with EBI2 block; EBI2-expressing cells, agonist mode, luminescence, 60 min; 0% vehicle, 100% 7α,25-dihydroxycholesterol control; activation, % at 5 µM; 2,400 tested, under 10 active;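 active = activation of at least 50%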
bGal counter: beta-galactosidase inhibition counter-screen. shares compounds with EBI2 block. 2,400 compounds, 1% hits. inhibition, % at 5 µM. purified beta-galactosidase, luminescent Galacton Star, 15 min. AID 652176;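 active = replicate-average signal at least 3 plate SD below neutral wells, shown as high inhibition, flagging enzyme-inhibiting false positives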;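 note: 0% = DMSO wells with enzyme and 100% = wells lacking enzyme; higher means stronger loss of beta-gal luminescence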
Active calls of the source: *; / = no result given. Hits are enriched below; roughly 2.8% of the tested compounds scored in any of these assays.

SMILES | EBI2 block | MC4R antagonist | MC4R ag barr | m5-HT2A agonist | EBI2 antag conf | EBI2 agonist | bGal counter
COc1ccc(-n2nnnc2C(c2ccccc2OC(F)(F)F)N2CCN(C/C=C/c3ccccc3)CC2)cc1 (configuration not stated) | 90.4* | / | / | -10.3 | 55.0* | 2.2 | 11.9
O=C(O)C(Cc1ccccc1)N=C(NS(=O)(=O)c1ccccc1)c1ccccc1 (configuration not stated) | -3.6 | 6.0 | -1.1 | -2.0 | / | / | /
O=C(COc1ccc2ccccc2c1)N1CCN(c2ccccc2)CC1 | 50.1* | 8.8 | -0.4 | 5.3 | 39.8 | -1.0 | -18.1
Cc1ccc(NC(=O)CSc2nnc(N)s2)cc1S(=O)(=O)N1CCOCC1 | -2.3 | 0.6 | -1.7 | 1.8 | / | / | /
CCn1c(SCC(=O)N/N=C/c2ccc(C)o2)nnc1-c1ccccc1 | 51.1* | -4.2 | 1.7 | 2.1 | 25.5 | 2.6 | 2.9
CCN(CC(=O)Nc1cccc(OC)c1)C(=O)C1CC(=O)N(Cc2ccccc2Cl)C1 (configuration not stated) | -4.4 | 5.9 | -1.8 | -0.9 | / | / | /
COc1ccccc1CNc1nc(NC(C)C)nc2cc(-c3ccccc3)sc12 | 49.6* | 8.2 | 2.1 | -8.2 | 50.3* | -1.6 | -8.3
CCCCn1nnnc1C(c1ccc(OC)cc1)N1CCN(C/C=C/c2ccccc2)CC1 (configuration not stated) | 58.2* | / | / | -4.2 | 25.5 | 2.2 | 12.3
COc1ccc(NC(=O)CCC(=O)OCC(=O)c2ccc(Oc3ccc([N+](=O)[O-])cc3)cc2)cc1 | -2.0 | -3.4 | -1.3 | -2.1 | / | / | /
CN(C)c1ccc(C(=O)/C=C/c2ccc(Br)cc2)cc1 | 85.6* | 10.2 | -0.9 | 3.1 | 63.9* | -0.8 | -21.5
O=[N+]([O-])c1ccc(N/N=C/c2cn(-c3ccccc3)nc2-c2ccccc2)cc1 | 44.3* | 2.4 | 1.6 | 3.5 | 16.6 | -0.8 | 7.6
CC(NC(=O)Cc1ccccc1)C(=O)O (configuration not stated) | -12.7 | -0.9 | 0.4 | 2.9 | / | / | /
Cc1ccc(C)c(N2CCN(C(=O)c3ccc4c(c3)c(C)c(C)n4C)CC2)c1 | 72.7* | 9.8 | -1.8 | 0.2 | 58.3* | 0.0 | -9.7
O=C(Cn1ccc(C(F)(F)F)n1)NNC(=O)c1cccnc1 | -7.7 | 0.9 | -3.2 | 3.5 | / | / | /
Cc1ccc(CNC(=O)C2=CCN(S(=O)(=O)c3ccc(C)cc3)CC2)cc1 | 66.2* | 11.3 | 0.0 | -4.7 | 28.9 | 1.6 | 4.7
C(=C\c1ccccc1)/CN1CCN(C(c2cc3ccccc3o2)c2nnnn2C2CCCC2)CC1 (configuration not stated) | 51.5* | / | / | -2.1 | 6.6 | 0.6 | 3.6
CCOC(=O)C1=CCN(S(=O)(=O)c2ccccc2Br)C1c1ccc(C)cc1 (configuration not stated) | 29.2 | / | / | -0.9 | / | / | /
O=C(NCCC1=CCCCC1)c1cc(COc2ccc(F)cc2Cl)on1 | 6.6 | 7.1 | 3.8 | 6.8 | / | / | /
O=C(COc1ccc(Br)cc1)N1CCN(c2ccccc2)CC1 | 81.6* | -4.9 | 1.0 | -2.4 | 67.5* | 0.2 | 7.7
Cc1c(C(=O)N2CCN(CCc3ccccn3)CC2)oc2ccc(Cl)cc12 | 54.3* | 0.0 | 1.7 | -12.8 | 36.5 | -0.6 | 6.3
COC(=O)c1cc(-c2cc(OC)ccc2OC)nc2c1c(=O)n(C)c(=O)n2Cc1ccccc1 | 66.8* | 19.7 | -1.2 | 1.6 | 46.4 | -2.1 | 24.4
O=C(Nc1ccc(Oc2ccccc2)nc1)C1CCCCN1Cc1ccc(O)cc1 (configuration not stated) | 85.6* | -1.7 | -2.1 | -4.0 | 54.7* | -1.0 | 4.3
O=c1[nH]c(=O)n(Cc2ccc(Oc3ccccc3)cc2)cc1Br | 1.9 | -5.7 | -1.1 | 2.4 | / | / | /
COc1cc(/C=C2/C(=N)N3C(=NC2=O)SN=C3S(C)(=O)=O)ccc1OS(=O)(=O)c1ccc(C)cc1 | 9.8 | 11.9 | -3.0 | -4.9 | / | / | /
